Reference: ChEMBL document CHEMBL1125028, “Resolved pyrrolidine, piperidine, and perhydroazepine analogues of the muscarinic agent N-methyl-N-(1-methyl-4-pyrrolidino-2-butynyl)acetamide” (J Med Chem, 1990)

Experiments:
[1] = species on record: Cavia porcellus; assay: Maximum contractile response in guinea pig ileum relative to that elicited by carbachol was determined; type: functional
Method in brief: (§1)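 Guinea pig ileum in Tyrode solution (pH 7.4) with 0.3 mM hexamethonium, 37 °C; isotonic contractions recorded at 1 g tension. Cumulative concentration-response curves built with agonist concentration stepped by a factor of 2.15. Maximal response expressed relative to carbachol. Antagonism tested at no fewer than four antagonist concentrations. Means ± SE over the number of ileal preparations.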

[2] = molecular target: Muscarinic acetylcholine receptor; assay: Compound was tested for its potency against Muscarinic acetylcholine receptor in guinea pig ileum; type: functional, tissue-based, Cavia porcellus
[3] = molecular target: Muscarinic acetylcholine receptor; assay: (§2) Dissociation constant towards Muscarinic acetylcholine receptor in guinea pig ileum; type: tissue-based, Cavia porcellus
[4] = species on record: Cavia porcellus; assay: Slope of schild plot in guinea pig ileum was determined; type: functional; method in brief: as §1
[5] = Inhibition of specific binding of [3H]NMS to Muscarinic acetylcholine receptor in rat cerebral cortex by using competitive binding assay; type: tissue-based
Method in brief: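 Male Sprague–Dawley rat (200–300 g) cortex homogenized in 50 mM Na/K phosphate pH 7.4, spun 30000g 10 min, resuspended at 10 mg wet tissue/mL. Incubated with 0.3 nM (-)-[3H]NMS and test ligand, 30 min at 30 °C; filtration assay. […] IC50 by one-site nonlinear fit, converted to Ki by Cheng–Prusoff. Three determinations in triplicate.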

[6] = molecular target: Muscarinic acetylcholine receptor; assay: as §2; type: tissue-based, Cavia porcellus; method in brief: as §1; remark: listed apart in the source

Row | EC50 [2] [µM] | Kd [3] [µM] | Ki [5] [µM] | Kd [6] [µM] | SMILES | Emax [1] | Slope of Schild plot [4]
1 | 0.094 | 0.2 | – | – | CC(=O)N(C)[C@H](C)C#CCN1CCCC1 | 0.83 | –
2 | – | 1.16 | 0.41 | – | CC(=O)N1CCC[C@@H]1C#CCN1CCCC1 | 0 | 1.05
3 | – | 3.23 | – | – | CC(=O)N(C)[C@@H](C)C#CCN1CCCC1 | – | –
4 | – | 3.55 | 1.23 | – | CC(=O)N1CCCCCC1C#CC[N+](C)(C)C (racemic) | – | 1.03
5 | – | 0.097 | 0.044 | – | CC(=O)N1CCCCC1C#CCN1CCCC1 (racemic) | 0 | 0.88
6 | 2.8 | – | 0.75 | – | CC(=O)N1CCCCC1C#CC[N+](C)(C)C (racemic) | 0.75 | –
7 | – | 7 | 2.9 | – | CC(=O)N1CCCCCC1C#CCN(C)C (racemic) | 0 | 1.1
8 | – | 0.11 | 0.082 | – | CC(=O)N1CCCCCC1C#CCN1CCCC1 (racemic) | 0 | 1.17

Second part, the molecule before the results:

Row | SMILES | EC50 [2] [µM] | Kd [3] [µM] | Ki [5] [µM] | Kd [6] [µM] | Emax [1] | Slope of Schild plot [4]
9 | CC(=O)N1CCCC[C@H]1C#CCN1CCCC1 | – | 6.32 | 1.48 | – | – | 0.99
10 | CC(=O)N1CCCCC[C@@H]1C#CCN1CCCC1 | – | 0.161 | 0.042 | – | 0 | 1.27
11 | CC(=O)N1CCCC[C@@H]1C#CCN1CCCC1 | – | 0.08 | 0.016 | – | – | 0.86
12 | CC(=O)N1CCCCC[C@H]1C#CCN1CCCC1 | – | 7.85 | 2.07 | – | 0 | 1.17
13 | CC(=O)N1CCC[C@H]1C#CCN1CCCC1 | – | 16.01 | 5.16 | – | 0 | 0.8
14 | CC(=O)N1CCCCC1C#CCN(C)C (racemic) | – | 8.3 | 2.26 | – | 0 | 0.9
15 | CC(=O)N1CCCC1C#CCN1CCCC1 (racemic) | – | 1.4 | 0.67 | – | 0 | 0.9
16 | CC(=O)N1CCCC1C#CC[N+](C)(C)C (racemic) | 7.5 | – | 6.1 | 49.5 | 0.8 | –
17 | CC(=O)N1CCCC1C#CCN(C)C (racemic) | – | 125 | 25.4 | – | 0 | –
18 | C[N+](C)(C)CCOC(N)=O.[Cl-] [CARBACHOL] | – | – | – | – | 1 | –
